Experimental data taken from ChEMBL document CHEMBL5038580 (J Med Chem, 2022).
The source made the active and inactive calls. The rule behind the calls is not given here. Residues, ends and D or L forms follow the SMILES beside them.

How the values were obtained:
[1] = tested on: Human immunodeficiency virus 1; experiment: Antiviral activity against HIV 1 25710-2 subtype C assessed as inhibition of viral entry preincubated for 30 min followed by U87-CD4-[…] positive cells addition and culture medium replacement after 12 hrs post infection and measured after 48 hrs by luciferase assay; assay type: functional, organism-based; conditions: Human immunodeficiency virus 1, 25710-2 subtype C
Method in brief: (§1)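 U87 CD4+ CCR5+ cells (1 × 10^4/well) were seeded and grown for 12 h at 37 °C, 5% CO2. Diluted peptides were mixed with pseudovirus for 30 min at 37 °C and then put on the cells. Medium was replaced 12 h post-infection. Cells were lysed 48 h later and luciferase was read. Three independent experiments, mean ± SD.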

[2] = tested on: Human immunodeficiency virus 1; experiment: Antiviral activity against HIV 1 JRFL subtype B assessed as inhibition of viral entry preincubated for 30 min followed by U87-CD4-[…] positive cells addition and culture medium replacement after 12 hrs post infection and measured after 48 hrs by luciferase assay; assay type: functional, organism-based; conditions: Human immunodeficiency virus 1, JRFL subtype B; method in brief: as §1
[3] = tested on: Human immunodeficiency virus 1; experiment: Antiviral activity against HIV-1 IIIB assessed as inhibition of HIV-1 Env mediated cell-cell fusion in MT-2 cells preincubated for 30 mins followed by cell addition and measured after 2 hrs by calcein AM staining based fluorescence microscopy; assay type: functional, organism-based; conditions: Human immunodeficiency virus 1, IIIB, MT2
Method in brief: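 H9/HIV-1 IIIB cells were labelled with Calcein AM for 30 min at 37 °C, washed, and resuspended in RPMI/10% FBS. They were incubated with diluted peptides for 30 min at 37 °C. MT-2 cells (1 × 10^5) were then added and cultured for 2 h at 37 °C. Fused cells were counted by fluorescence microscopy and IC50 was calculated. Three independent experiments.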

[4] = tested on: Human immunodeficiency virus 1; experiment: Antiviral activity against HIV 1 BaL(R5) incubated overnight by ELISA analysis; assay type: functional, organism-based; conditions: Human immunodeficiency virus 1, BaL(R5)
Method in brief: (§2)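 Peptides were diluted in FBS-free RPMI 1640 and mixed with 100 TCID50 HIV-1 BaL. CEMx174 5.25 M7 cells (10^4) were added and cultured overnight at 37 °C, then medium was changed to RPMI/10% FBS. After 6 more days, supernatants were lysed with 5% Triton X-100 and p24 was measured by ELISA. IC50 calculated from three independent experiments.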

[5] = tested on: Human immunodeficiency virus 1; experiment: Antiviral activity against HIV 1 IIIB([…]) incubated overnight by ELISA analysis; assay type: functional, organism-based
Method in brief: as §2, with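 “HIV-1 IIIB. MT-2” for “HIV-1 BaL. CEMx174 5.25 M7”, “After 3” for “After 6”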

[6] = in vitro; conditions: human, MT2 cells
[7] = tested on: SARS-CoV-2; experiment: Antiviral activity against SARS-CoV-2 transfected in 293T cells assessed as inhibition of viral S protein mediated membrane fusion to 293T/ACE2 cells at 20 uM incubated for 24 hrs by fluorescence microscopy analysis; assay type: functional, organism-based; conditions: Severe acute respiratory syndrome coronavirus 2, HEK-293T
Method in brief: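 Single-concentration screen at 20 μM. Effector 293T cells expressing S/EGFP (10^4) were added to ACE2-293T target cells (10^5/well) and co-incubated at 37 °C for 24 h. Fusion was scored by fluorescence microscopy from counts of fused and unfused cells.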

[8] = tested on: Human coronavirus OC43; experiment: Antiviral activity against HCoV-OC43 assessed as inhibition of viral S-protein mediated cell-cell fusion in Huh7 cells preincubated for 30 mins followed by cell addition and measured after 24 hrs; assay type: functional, cell-based; conditions: Betacoronavirus 1, OC43, Huh-7
Method in brief: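 Effector HEK293T cells were transfected with an OC43 spike/GFP plasmid and harvested after 36 h. They were preincubated with diluted peptides at 37 °C for 30 min, then co-incubated with Huh-7 target cells in the presence of trypsin for 24 h. Inhibition was calculated from counts of fused and unfused cells. Three independent experiments, mean ± SD.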

[9] = tested on: Human coronavirus OC43; experiment: Antiviral activity against HCoV-OC43 assessed as reduction in viral infection preincubated for 30 mins followed by RD cells addition and measured after 3 days by CCK-8 assay; assay type: functional; conditions: Betacoronavirus 1, OC43, RD
Method in brief: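 HCoV-OC43 (100 TCID50) was mixed with diluted peptides for 30 min at 37 °C, then added to RD cells. After 3 days, cytopathic effect was read by CCK-8. Three independent experiments, mean ± SD.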

[10] = in vitro; conditions: human, RD cells
[11] = tested on: SARS-CoV-2; experiment: Antiviral activity against SARS-CoV-2 transfected in 293T cells assessed as inhibition of viral S protein mediated membrane fusion to 293T/ACE2 cells incubated for 24 hrs by fluorescence microscopy analysis; assay type: functional, organism-based, HEK293T; conditions: Severe acute respiratory syndrome coronavirus 2, HEK-293T
Method in brief: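 Effector 293T cells were transfected with an S/EGFP plasmid for 48 h and collected in FBS-free DMEM. ACE2-293T target cells (10^5/well) were plated 6–8 h before fusion. Effector cells (10^4) were added with graded peptide dilutions and co-incubated at 37 °C for 24 h. Percent inhibition was calculated from fused and unfused cell counts under fluorescence microscopy.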

[12] = tested on: Huh-7; experiment: Cytotoxicity against human Huh7 cells incubated for 48 hrs by CCK-8 assay; assay type: functional
Method in brief: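 Huh-7 cells (100 μL at 1 × 10^5 cells/mL) were preincubated 12 h at 37 °C, 5% CO2. Serially diluted peptide was added for 48 h, with a no-peptide blank and a Triton X-100 positive control. CCK-8 was added for 2 h and absorbance read at 450 nm. Three independent experiments, mean ± SD.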

[13] = tested on: Mus musculus; experiment: Antiviral activity against MERS-COV infected in BALB/c mouse at 0.023 mmol/kg, iv measured upto 12 hrs; assay type: functional, organism-based; conditions: time hrs <=12
Method in brief: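 Peptide in PBS (pH 7.4) was given at 0.023 mmol/kg i.v. to three male BALB/c mice aged 8 weeks. Sera were tested in a 2 h S-mediated fusion assay with Huh-7 target cells. The serum dilution giving 50% fusion inhibition was calculated. Significance by Student's t test.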

Row | Compound | IC50 [1] [µM] | IC50 [2] [µM] | IC50 [3] [µM] | IC50 [4] [µM] | IC50 [5] [µM] | CC50 at 48 h [6] [µM] | Activity [7] | IC50 [8] [µM] | IC50 [9] [µM] | CC50 at 48 h [10] [µM] | IC50 [11] [µM] | CC50 [12] [µM] | Activity [13]
1 | enfuvirtide | 0.0115 | 0.00786 | 0.024 | 0.00158 | 0.0178 | > 10 |  |  |  |  |  |  | 
2 | CC[C@H](C)[C@H](NC(=O)[C@H](C)NC(=O)[C@H](CCC(=O)O)NC(=O)[C@H](CCC(=O)O)NC(=O)[C@H](CC(C)C)NC(=O)[C@H](CCCCN)NC(=O)[C@H](CCCCN)NC(=O)[C@H](CCSC)NC(=O)[C@H](CCC(=O)O)NC(=O)[C@H](Cc1ccc(O)cc1)NC(=O)[C@H](CCC(=O)O)NC(=O)[C@H](CC(C)C)NC(=O)[C@H](CC(=O)O)NC(=O)[C@H](CC(C)C)NC(=O)[C@H](Cc1ccccc1)NC(=O)[C@@H](NC(=O)[C@@H](NC(=O)[C@H](CC(N)=O)NC(=O)[C@@H](NC(=O)[C@H](CCC(N)=O)NC(=O)[C@H](CC(=O)O)NC(=O)[C@H](CC(C)C)NC(=O)[C@H](CO)NC(C)=O)[C@@H](C)CC)C(C)C)[C@@H](C)O)C(=O)N[C@@H](CCCCN)C(=O)N[C@@H](CCCCN)C(=O)N[C@@H](CC(C)C)C(=O)N[C@@H](CCC(=O)O)C(=O)N[C@@H](CCC(=O)O)C(=O)N[C@@H](CO)C(=O)N[C@@H](Cc1ccc(O)cc1)C(=O)N[C@H](C(=O)N[C@@H](CC(=O)O)C(=O)N[C@@H](CC(C)C)C(=O)N[C@@H](CCCCN)C(=O)N[C@@H](CCC(=O)O)C(=O)N[C@@H](CC(C)C)C(N)=O)[C@@H](C)CC |  |  |  |  |  |  | Active | 0.28 | 0.97 | > 40 |  |  | 
3 | CC[C@H](C)[C@H](NC(C)=O)C(=O)N[C@@H](CCC(=O)O)C(=O)N[C@@H](CCC(=O)O)C(=O)N[C@H](C(=O)N[C@H](C(=O)N[C@@H](CCCCN)C(=O)N[C@@H](CCCCN)C(=O)N[C@H](C(=O)N[C@@H](Cc1c[nH]cn1)C(=O)N[C@@H](Cc1c[nH]cn1)C(=O)N[C@H](C(=O)N[C@@H](CCC(=O)O)C(=O)N[C@@H](CCCNC(=N)N)C(=O)N[C@@H](C)C(=O)N[C@H](C(=O)N[C@@H](CCC(=O)O)C(=O)N[C@@H](C)C(=O)N[C@@H](CCC(N)=O)C(=O)N[C@@H](CCC(N)=O)C(=O)N[C@@H](CCCCN)C(=O)N[C@@H](CC(C)C)C(=O)N[C@@H](CC(C)C)C(=O)N[C@@H](CCC(N)=O)C(=O)N[C@@H](CC(C)C)C(=O)N[C@H](C(=O)N[C@H](C(=O)N[C@@H](Cc1c[nH]c2ccccc12)C(=O)NCC(=O)N[C@H](C(=O)N[C@@H](CCCCN)C(=O)N[C@@H](CCC(N)=O)C(=O)N[C@@H](CC(C)C)C(=O)N[C@@H](CCC(N)=O)C(=O)N[C@@H](C)C(=O)N[C@@H](CCCNC(=N)N)C(=O)N[C@H](C(=O)N[C@@H](CC(C)C)C(N)=O)[C@@H](C)CC)[C@@H](C)CC)C(C)C)[C@@H](C)O)[C@@H](C)CC)[C@@H](C)CC)[C@@H](C)CC)C(C)C)[C@@H](C)CC (Ac-IEEIVKKIHHIERAIEAQQKLLQLTVWGIKQLQARIL-NH2) | 0.298 | 0.353 | 0.472 | 0.176 | 0.0185 |  |  | > 20 | > 20 |  | > 20 |  | 
4 | CC[C@H](C)[C@H](NC(=O)[C@H](Cc1ccc(O)cc1)NC(=O)[C@H](CO)NC(=O)[C@H](CCC(=O)O)NC(=O)[C@H](CCC(=O)O)NC(=O)[C@H](CC(C)C)NC(=O)[C@H](CCCCN)NC(=O)[C@H](CCCCN)NC(=O)[C@@H](NC(=O)[C@@H](NC(=O)[C@H](CCC(=O)O)NC(=O)[C@H](CCC(=O)O)NC(=O)[C@H](CC(C)C)NC(=O)[C@H](CCCCN)NC(=O)[C@H](CCCCN)NC(=O)[C@H](CCSC)NC(=O)[C@H](CCC(=O)O)NC(=O)[C@H](Cc1ccc(O)cc1)NC(=O)[C@H](CCC(=O)O)NC(=O)[C@H](CC(C)C)NC(=O)[C@H](CC(=O)O)NC(=O)[C@H](CC(C)C)NC(=O)[C@H](CC(C)C)NC(=O)[C@@H](NC(=O)[C@@H](NC(=O)[C@H](CC(N)=O)NC(=O)[C@@H](NC(=O)[C@H](CCC(N)=O)NC(=O)[C@@H](NC(=O)[C@H](CC(C)C)NC(=O)[C@H](CO)NC(C)=O)[C@@H](C)O)[C@@H](C)CC)[C@@H](C)O)[C@@H](C)O)C(C)C)C(C)C)C(=O)N[C@@H](CC(=O)O)C(=O)N[C@@H](CC(C)C)C(=O)N[C@@H](CCCCN)C(=O)N[C@@H](CCC(=O)O)C(=O)N[C@@H](CC(C)C)C(N)=O |  |  |  |  |  |  |  |  |  |  |  | > 50 | Active
